Measured values as given in ChEMBL document CHEMBL3862011, “Neuroprotective effects of benzyloxy substituted small molecule monoamine oxidase B inhibitors in Parkinson's disease” (Bioorg Med Chem, 2016).
Activity calls are given as the source filed them. The rule behind the calls is not given here.

Columns and labels:
[1] = Neuroprotective activity against rotenone-induced toxicity in rat PC12 cells assessed as cell survival at 20 uM preincubated for 24 hrs followed by rotenone addition measured after 24 hrs by MTT assay relative to control; assay type: functional; conditions: PC-12, read-out: Survival
Procedure, shortened: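 PC12 cells seeded 5×10^3/well, after 24 h given compound at 20 μM for 24 h at 37 °C, then exposed to 6-OHDA (40 μM) or rotenone (1 μM) for 24 h. […] Mean ± SEM of three independent experiments.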

PC-12 [2] = assay: Neuroprotective activity against 6-OHDA-induced toxicity in rat PC12 cells assessed as increase in cell survival preincubated for 24 hrs followed by 6-OHDA addition measured after 24 hrs by MTT assay; assay type: functional, cell-based
Procedure, shortened: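 PC12 cells in RPMI-1640 with 10% FBS were seeded at 5×10^3 cells/well. After 24 h, compounds at 20 μM were added for 24 h at 37 °C, followed by 6-OHDA (40 μM) or rotenone (1 μM) for 24 h. Viability by MTT (570 nm, reference 630 nm), expressed as percent of untreated control. […] Mean ± SEM.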

PC-12 [3] = assay: Neuroprotective activity against 6-OHDA-induced apoptosis in rat PC12 cells assessed as early apoptotic cells at 5 uM after 24 hrs by 7-AAD/annexin V APC staining-based flow cytometric method (reference value: 42.1%); assay type: functional
PC-12 [4] = assay: Neuroprotective activity against 6-OHDA-induced apoptosis in rat PC12 cells assessed as necrotic cells at 5 uM after 24 hrs by 7-AAD/annexin V APC staining-based flow cytometric method (reference value: 0.6%); assay type: functional
PC-12 [5] = assay: Neuroprotective activity against 6-OHDA-induced apoptosis in rat PC12 cells assessed as viable cells at 5 uM after 24 hrs by 7-AAD/annexin V APC staining-based flow cytometric method (reference value: […]); assay type: functional; conditions: PC-12, 24 h, read-out: Activity
PC-12 [6] = assay: Neuroprotective activity against 6-OHDA-induced apoptosis in rat PC12 cells assessed as early apoptotic cells at 10 uM after 24 hrs by 7-AAD/annexin V APC staining-based flow cytometric method (reference value: 42.1%); assay type: functional
PC-12 [7] = assay: Neuroprotective activity against 6-OHDA-induced apoptosis in rat PC12 cells assessed as viable cells at 10 uM after 24 hrs by 7-AAD/annexin V APC staining-based flow cytometric method (reference value: […]); assay type: functional; conditions: PC-12, 24 h, read-out: Activity
PC-12 [8] = assay: Neuroprotective activity against 6-OHDA-induced apoptosis in rat PC12 cells assessed as early apoptotic cells at 20 uM after 24 hrs by 7-AAD/annexin V APC staining-based flow cytometric method (reference value: 42.1%); assay type: functional
PC-12 [9] = assay: Neuroprotective activity against 6-OHDA-induced apoptosis in rat PC12 cells assessed as early apoptotic cells at 40 uM after 24 hrs by 7-AAD/annexin V APC staining-based flow cytometric method (reference value: 42.1%); assay type: functional
PC-12 [10] = assay: Neuroprotective activity against 6-OHDA-induced apoptosis in rat PC12 cells assessed as necrotic cells at 40 uM after 24 hrs by 7-AAD/annexin V APC staining-based flow cytometric method (reference value: 0.6%); assay type: functional
PC-12 [11] = assay: Neuroprotective activity against rotenone-induced apoptosis in rat PC12 cells assessed as late apoptotic cells at 5 uM after 24 hrs by 7-AAD/annexin V APC staining-based flow cytometric method (reference value: 9.9%); assay type: functional
PC-12 [12] = assay: Neuroprotective activity against rotenone-induced apoptosis in rat PC12 cells assessed as viable cells at 5 uM after 24 hrs by 7-AAD/annexin V APC staining-based flow cytometric method (reference value: 39.3%); assay type: functional; conditions: PC-12, 24 h, read-out: Activity
PC-12 [13] = assay: Neuroprotective activity against rotenone-induced apoptosis in rat PC12 cells assessed as late apoptotic cells at 10 uM after 24 hrs by 7-AAD/annexin V APC staining-based flow cytometric method (reference value: 9.9%); assay type: functional
PC-12 [14] = assay: Neuroprotective activity against rotenone-induced apoptosis in rat PC12 cells assessed as necrotic cells at 10 uM after 24 hrs by 7-AAD/annexin V APC staining-based flow cytometric method (reference value: 48.6%); assay type: functional
PC-12 [15] = assay: Neuroprotective activity against rotenone-induced apoptosis in rat PC12 cells assessed as viable cells at 10 uM after 24 hrs by 7-AAD/annexin V APC staining-based flow cytometric method (reference value: 39.3%); assay type: functional; conditions: PC-12, 24 h, read-out: Activity
PC-12 [16] = assay: Neuroprotective activity against rotenone-induced apoptosis in rat PC12 cells assessed as early apoptotic cells at 40 uM after 24 hrs by 7-AAD/annexin V APC staining-based flow cytometric method (reference value: 2.2%); assay type: functional
PC-12 [17] = assay: Neuroprotective activity against rotenone-induced apoptosis in rat PC12 cells assessed as late apoptotic cells at 40 uM after 24 hrs by 7-AAD/annexin V APC staining-based flow cytometric method (reference value: 9.9%); assay type: functional
PC-12 [18] = assay: Neuroprotective activity against rotenone-induced apoptosis in rat PC12 cells assessed as necrotic cells at 40 uM after 24 hrs by 7-AAD/annexin V APC staining-based flow cytometric method (reference value: 48.6%); assay type: functional
PC-12 [19] = assay: Neuroprotective activity against rotenone-induced apoptosis in rat PC12 cells assessed as viable cells at 40 uM after 24 hrs by 7-AAD/annexin V APC staining-based flow cytometric method (reference value: 39.3%); assay type: functional; conditions: PC-12, 24 h, read-out: Activity
PC-12 [20] = assay: Neuroprotective activity against rotenone-induced apoptosis in rat PC12 cells at 20 uM preincubated for 24 hrs followed by rotenone addition measured after 24 hrs by 7-AAD/annexin V APC staining-based flow cytometric method; assay type: functional, cell-based
PC-12 [21] = assay: Neuroprotective activity against 6-OHDA-induced toxicity in rat PC12 cells assessed as increase in cell viability after 24 hrs by phase-contrast microscopic method; assay type: functional, cell-based
Procedure, shortened: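 PC12 cells were exposed to 5-40 μM test compound together with 40 μM 6-OHDA or 1 μM rotenone for 24 h. Viability was judged from phase-contrast images against untreated controls.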

PC-12 [22] = assay: Neuroprotective activity against 6-OHDA-induced apoptosis in rat PC12 cells assessed as decrease in nuclear fragmentation at 20 uM after 24 hrs by Hoechst 33258 staining-based fluorescent inverted microscopic method; assay type: functional, cell-based
Procedure, shortened: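 PC12 cells exposed to 6-OHDA or rotenone with test treatment were stained with Hoechst 33258 for 30 min, mounted on glass slides under cover slips, and examined by fluorescent inverted microscopy.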

PC-12 [23] = assay: Neuroprotective activity against 6-OHDA-induced reactive oxygen species accumulation in rat PC12 cells after 24 hrs by DCFH-DA probe-based flow cytometric method; assay type: functional, cell-based
Procedure, shortened: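 PC12 cells were seeded at 2×10^5 cells/well in six-well plates and cultured with or without various concentrations of test samples for 24 h. After washing, they were loaded with DCFH-DA for 30 min at 37 °C in the dark, washed and harvested. DCF fluorescence read by flow cytometry (ex 488/em 525 nm), reported as mean fluorescence intensity.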

Mus musculus [24] = assay: Acute toxicity in Kunming mouse assessed as abnormal changes in water consumption at 2000 mg/kg measured for 14 days; assay type: organism-based; conditions: in vivo, 336 h
Procedure, shortened: (§1)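 Kunming mice (20 ± 2 g), 10 per group, vehicle control group; fasted overnight, single oral dose in 0.5% CMC-Na suspension. Observed continuously for 4 h, intermittently to 24 h, then occasionally to day 14 for behaviour, mortality, food and water intake and body weight; sacrificed under ether on day 14.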

Mus musculus [25] = assay: Acute toxicity in Kunming mouse assessed as reduction in body weight at 2000 mg/kg measured for 14 days; assay type: organism-based; conditions: in vivo, 336 h; procedure, shortened: as §1

## O=C1CCOc2cc(OCc3ccc(F)cc3)ccc21
[1]
  viability at 20 µM: 126%
PC-12 [2]
  Activity: Dose-dependent effect
PC-12 [3]
  Activity: 25.1%
PC-12 [4]
  Activity: 3.8%
PC-12 [5]
  viability at 5 µM: 69.3%
PC-12 [6]
  Activity: 22%
PC-12 [7]
  viability at 10 µM: 70.7%
PC-12 [8]
  Activity: 10.8%
PC-12 [9]
  Activity: 7%
PC-12 [10]
  Activity: 1.9%
PC-12 [11]
  Activity: 9.3%
PC-12 [12]
  viability at 5 µM: 54.2%
PC-12 [13]
  Activity: 16.1%
PC-12 [14]
  Activity: 30.8%
PC-12 [15]
  viability at 10 µM: 48%
PC-12 [16]
  Activity: 2.9%
PC-12 [17]
  Activity: 9.2%
PC-12 [18]
  Activity: 25.8%
PC-12 [19]
  viability at 40 µM: 62.1%
PC-12 [20]
  Activity: Dose-dependent effect
PC-12 [21]
  Activity: Dose-dependent effect
PC-12 [22]
  Activity: Active
PC-12 [23]
  Activity: Dose-dependent effect
Mus musculus [24]
  Activity: Non-Toxic
Mus musculus [25]
  Activity: Non-Toxic
